Measurements published in ChEMBL document CHEMBL4828732, “Synthesis and biological evaluation of selective survivin inhibitors derived from the MX-106 hydroxyquinoline scaffold” (Eur J Med Chem, 2021).
The source made the active and inactive calls. The rule behind the calls is not given here.

Legend:
[1] = Metabolic stability of the compound in rat liver microsomes assessed as half life at 10 uM incubated for 10 mins in presence of NADPH by UPLC-MS analysis; type: ADME, Microsome
MDA-MB-453 = assay: cells; conditions: Homo sapiens, MDA-MB-453, 72 h
SK-BR-3 = assay: cells; conditions: Homo sapiens, SK-BR-3, 72 h
A-375 [2] = assay: cells; conditions: Homo sapiens, A-375, 72 h
A-375 [3] = assay: Induction of apoptosis in human A-375 cells assessed as increase in cleaved PARP level after 24 hrs by Western blot analysis; type: functional, cell-based
Procedure, shortened: (§1)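 A375 cells (2 × 10⁶ per 10-cm dish) attached overnight, then treated 24 h in DMEM with 1, 5 or 10 μM. Lysed in RIPA with protease/phosphatase inhibitors; protein measured by Bradford. 50 μg run on SDS-PAGE, transferred to PVDF, blocked in 5% milk, probed overnight at 4°C for survivin, cleaved PARP, cIAP1, XIAP, Livin, with HRP-GAPDH as loading control; ECL detection.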

[4] = Metabolic stability of the compound in human liver microsomes assessed as clearance at 10 uM incubated for 240 mins in presence of NADPH by UPLC-MS analysis; conditions: 4 h
[5] = Metabolic stability of the compound in mouse liver microsomes assessed as clearance at 10 uM incubated for 10 mins in presence of NADPH by UPLC-MS analysis; type: ADME, Microsome
RPMI-7951 = assay: cells; conditions: Homo sapiens, RPMI-7951, 72 h
A-375 [6] = assay: Downregulation of survivin protein expression in human A-375 cells at 10 uM measured after 24 hrs by Westernblot analysis; type: functional, cell-based; procedure, shortened: as §1
[7] = Metabolic stability of the compound in rat liver microsomes assessed as clearance at 10 uM incubated for 10 mins in presence of NADPH by UPLC-MS analysis; type: ADME, Microsome
OVCAR-8 [8] = assay: cells; conditions: Homo sapiens, OVCAR-8, 72 h
MDA-MB-435 = assay: cells; conditions: Homo sapiens, MDA-MB-435, 72 h
OVCAR-3 [9] = assay: cells; conditions: Homo sapiens, OVCAR-3, 72 h
MDA-MB-435/LCC6MDR1 = assay: cells; conditions: Homo sapiens, MDA-MB-435, 72 h
[10] = Resistance index, ratio of IC50 for antiproliferation activity against human MDA-MB-435/LCC6MDR cells to IC50 for antiproliferation activity against human MDA-MB-435 cells assessed as cell growth inhibition measured after 72 hrs by MTS assay; type: functional
A-375 [11] = assay: Downregulation of survivin protein expression in human A-375 cells measured after 24 hrs by Westernblot analysis; type: functional, cell-based; procedure, shortened: as §1
OVCAR-3 [12] = assay: Downregulation of survivin protein expression in human OVCAR-3 cells measured after 24 hrs by Westernblot analysis; type: functional, cell-based
Procedure, shortened: (§2)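 Ovarian cancer cells treated 24 h at 2 and 4 μM, or vehicle, in serum-free RPMI 1640. Lysed in RIPA with protease inhibitor; 100 μg protein per lane run on 10% SDS-PAGE, transferred to PVDF, blocked in 5% milk. Probed for survivin, MCL1 and GAPDH; HRP secondary with ECL detection.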

OVCAR-8 [13] = conditions: Homo sapiens, dose 20.0 mg/kg, time 15.0 day
A-375 [14] = assay: Antitumor activity against human A-375 cells xenografted in NSG mouse assessed as reduction in tumor weight at 40 mg/kg, ip administrated 3 times a week for 15 days; type: functional; design: scale not given: the % may be the effect or the level left; conditions: time 15 day
[15] = Metabolic stability of the compound in human liver microsomes assessed as half life at 10 uM incubated for 10 mins in presence of NADPH by UPLC-MS analysis; type: ADME, Microsome
A-375 [16] = assay: Antitumor activity against human A-375 cells xenografted in NSG mouse assessed as reduction in tumor weight at 20 mg/kg, ip administrated 3 times a week for 15 days; type: functional; design: scale not given: the % may be the effect or the level left; conditions: time 15 day
OVCAR-8 [17] = assay: Antitumor activity against luciferase-tagged human OVCAR-8 cells xenografted into left side ovarian bursa of NSG mouse assessed as reduction in number of metastatic tumor in stomach at 20 mg/kg, ip administrated […] by histological analysis; type: functional, organism-based
A-375 [18] = assay: Antitumor activity against human A-375 cells xenografted in NSG mouse assessed as tumor growth inhibition at 20 to 40 mg/kg, ip administrated 3 times a week for 15 days; type: functional, organism-based; conditions: dose 20-40 mg/kg, time 15.0 day
[19] = Toxicity in NSG mouse xenografted with human OVCAR-8 cells assessed as reduction in body weight at 20 mg/kg, ip administrated 3 times a week for 15 days; type: organism-based; conditions: in vivo, 360 h, time 15 day
A-375 [20] = assay: Induction of apoptosis in human A-375 cells assessed as increase in cleaved […] level after 24 hrs by Western blot analysis; type: functional, cell-based
OVCAR-8 [21] = assay: Antitumor activity against luciferase-tagged human OVCAR-8 cells xenografted into left side ovarian bursa of NSG mouse assessed as reduction in number of metastatic tumor in spleen at 20 mg/kg, […] by histological analysis; type: functional, organism-based
OVCAR-8 [22] = assay: Antitumor activity against luciferase-tagged human OVCAR-8 cells xenografted into left side ovarian bursa of NSG mouse assessed as reduction in number of metastatic tumor at 20 mg/kg, ip administrated 3 times a week for 15 days by histological analysis; conditions: time 15.0 day
OVCAR-8 [23] = assay: Antitumor activity against luciferase-tagged human OVCAR-8 cells xenografted into left side ovarian bursa of NSG mouse assessed as reduction in number of metastatic tumor in kidney at 20 mg/kg, […] by histological analysis; type: functional, organism-based
OVCAR-8 [24] = assay: Antitumor activity against luciferase-tagged human OVCAR-8 cells xenografted into left side ovarian bursa of NSG mouse assessed as reduction in number of metastatic tumor in intestine at 20 mg/kg, ip administrated 3 times a week for 15 days by histological analysis; type: functional, organism-based; conditions: time 15.0 day
[25] = Toxicity in NSG mouse xenografted with human A-375 cells assessed as reduction in body weight at 40 mg/kg, ip administrated 3 times a week for 15 days; type: organism-based; conditions: in vivo, 360 h, time 15 day
OVCAR-8 [26] = assay: Antitumor activity against human OVCAR-8 cells xenografted in NSG mouse assessed as tumor weight at 20 mg/kg, ip administrated 3 times a week for 15 days; conditions: time 15 day
[27] = Toxicity in NSG mouse xenografted with human A-375 cells assessed as reduction in body weight at 20 mg/kg, ip administrated 3 times a week for 15 days; type: organism-based; conditions: in vivo, 360 h, time 15 day
OVCAR-8 [28] = assay: Downregulation of survivin protein expression in human OVCAR-8 cells measured after 24 hrs by Westernblot analysis; type: functional, cell-based; procedure, shortened: as §2
SK-OV-3 = assay: Downregulation of survivin protein expression in human SK-OV-3 cells measured after 24 hrs by Westernblot analysis; type: functional, cell-based; procedure, shortened: as §2
[29] = Metabolic stability of the compound in mouse liver microsomes assessed as half life at 10 uM incubated for 10 mins in presence of NADPH by UPLC-MS analysis; type: ADME, Microsome

SMILES | t1/2 [1] [h] | IC50 (MDA-MB-453) [nM] | IC50 (SK-BR-3) [nM] | IC50 (A-375 [2]) [nM] | Activity (A-375 [3]) | CLH [4] [µL/min/mg] | CLH [5] [µL/min/mg] | IC50 (RPMI-7951) [nM] | CLH [7] [µL/min/mg] | IC50 (OVCAR-8 [8]) [nM] | IC50 (MDA-MB-435) [nM] | IC50 (OVCAR-3 [9]) [nM] | IC50 (MDA-MB-435/LCC6MDR1) [nM] | Ratio IC50 [10] | Activity (OVCAR-3 [12]) | t1/2 [15] [h] | Activity (OVCAR-8 [28]) | Activity (SK-OV-3) | other results
CC(C)c1ccc(COCc2cc(-c3ccccc3)c(O)c3ncccc23)cc1 | 2.5 | 500 | 800 | 500 | Active | 3.2 | 5.5 | 700 | 9.2 | 2600 | 500 | 1300 | 1400 | 2.6 |  |  |  |  | Activity (A-375 [6]): inactive
Oc1c(CN2CCCCC2)cc(Cn2ncc(-c3ccc(C(F)(F)F)cc3)n2)c2cccnc12 | 1.6 |  |  |  | Active | 15.7 | 21.6 |  | 14.2 |  |  |  |  |  | Active | 1.5 | Active | Active | Activity (A-375 [11]): Dose-Dependent Effect; inhibition (OVCAR-8 [13]): Active; Activity (A-375 [14]): 55%; Activity (A-375 [16]): 32%; Activity (OVCAR-8 [17]): Active; Activity (A-375 [18]): Dose-Dependent Effect; Activity [19]: Non-Toxic; Activity (A-375 [20]): Active; Activity (OVCAR-8 [21]): Active; Activity (OVCAR-8 [22]): Active; Activity (OVCAR-8 [23]): Active; Activity (OVCAR-8 [24]): inactive; Activity [25]: Non-Toxic; tumor weight (OVCAR-8 [26]): 0.11 g; Activity [27]: Non-Toxic
Oc1c(CN2CCCC2)cc(Cn2ncc(-c3cccc(Br)c3)n2)c2cccnc12 | 0.9 | 2800 | 2700 | 600 |  | 10 | 24.3 | 600 | 24.8 | 1300 | 2600 | 800 | 900 | 0.4 | Active | 2.3 | Active | Active | t1/2 [29]: 1 h
